The source of these data is ChEMBL document CHEMBL4190408 (J Med Chem, 2018).

In data set [1] the test system is Salmonella typhimurium. The data set can be described thus: Genotoxicity in Salmonella typhimurium TA1537 up to 1000 uM after 2 days in presence or absence of liver S9 fraction by Ames test. The settings on record: salmonella enterica subsp. enterica serovar typhimurium, s9, 48 h. The class given is toxicity, organism-based. An outline of the steps: (§1)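 MiniAMES (MPF format) with Salmonella typhimurium TA98, TA100 and TA1537, with and without S9 metabolic activation. 2-day incubation, top concentration 1000 µM.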
(The Ames test uses bacterial strains that need an amino acid and regain growth without it when mutated back.)

Data set [2] has as its system Salmonella typhimurium. The data set can be described thus: Genotoxicity in Salmonella typhimurium TA98 up to 1000 uM after 2 days in presence or absence of liver S9 fraction by Ames test. The class given is toxicity, organism-based. The settings on record: salmonella enterica subsp. enterica serovar typhimurium, s9, 48 h. An outline of the steps:
as §1

The test system of data set [3] is Salmonella typhimurium. The data set can be described thus: Genotoxicity in Salmonella typhimurium TA100 up to 1000 uM after 2 days in presence or absence of liver S9 fraction by Ames test. The settings on record: salmonella enterica subsp. enterica serovar typhimurium, s9, 48 h. Format: toxicity, organism-based. Summed up: as §1
A further data set relates to Escherichia coli. The data set can be described thus: Genotoxicity in Escherichia coli uvrA up to 2000 uM after 2 days in presence or absence of liver S9 fraction by Ames test. The settings on record: s9, 48 h. The class given is toxicity, organism-based. Summed up:
(§2)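 Ames MPF format with Salmonella typhimurium TA98, TA100, TA1535, TA1537 and E. coli uvrA. Run with and without metabolic activation (S9), 2-day incubation, up to 2000 µM.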

The subject of data set [4] is Mus musculus. The data set can be described thus: Unbound AUC in Balb/c mouse at 1 mg/kg, iv. The class given is ADME, organism-based. The settings on record: in vivo. An outline of the steps: (§3)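 Intravenous PK in male Balb/C mice, n=3, at 1 mpk. Vehicle was 30% DMA or 15% NMP, depending on the compound.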
The nature of data set [5]: Volume of distribution at steady state in Balb/c mouse at 1 mg/kg, iv. The class given is ADME, organism-based. The settings on record: Balb/c, in vivo, read-out: Vdss. Summed up:
as §3

Data set [6] can be described thus: Oral bioavailability in Balb/c mouse at 10 mg/kg after 1 hr. The class given is ADME, organism-based. The settings on record: Balb/c, in vivo. An outline of the steps:
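Male Balb/C mice, n=3. Oral dose of 10 mpk as a homogeneous suspension of crystalline solid in 0.1% Tween 80, 0.1% silicone antifoam, 1% methylcellulose (400 cps) in water. I.v. dose of 1 mpk in 30% DMA or 15% NMP, depending on the compound. Bioavailability was extrapolated from the i.v./p.o. experiments.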

The test system of data set [7] is Salmonella typhimurium. The data set can be described thus: Genotoxicity in Salmonella typhimurium TA98 up to 2000 uM after 2 days in presence or absence of liver S9 fraction by Ames test. The class given is toxicity, organism-based. The settings on record: salmonella enterica subsp. enterica serovar typhimurium, s9, 48 h. An outline of the steps:
as §2

Data set [8] can be described thus: Thermodynamic solubility of the compound in pH 7.4 solution after 90 mins by UVLC-MS analysis. The class given is physicochemical. The settings on record: pH 7.4 solution, pH 7.4; read-out: Therm_solubility.
A short description of data set [9]: physchem. The settings on record: phosphate buffer, pH 7.4.
In data set [10] the test system is Salmonella typhimurium. The data set can be described thus: Genotoxicity in Salmonella typhimurium TA1535 up to 2000 uM after 2 days in presence or absence of liver S9 fraction by Ames test. Format: toxicity, organism-based. The settings on record: salmonella enterica subsp. enterica serovar typhimurium, s9, 48 h. Summed up:
as §2

Data set [11] can be described thus: physchem. The settings on record: pH 7.4 solution.
Data set [12] in a line: in vitro. The settings on record: human, liver microsomes.
The subject of data set [13] is Mus musculus. The data set can be described thus: Unbound AUC (infinity) in Balb/c mouse at 10 mg/kg, po after 1 hr. The class given is ADME, organism-based. The settings on record: in vivo.
Data set [14] in a line: in vitro. The settings on record: mouse, liver microsomes. A general note: Liver microsomes are vesicles of endoplasmic reticulum, rich in cytochrome P450 enzymes.
The subject of data set [15] is Mus musculus. The data set can be described thus: Inhibition of allograft rejection in Balb/c mouse heterotopic cardiac transplantation model using C57BL/6 as cardiac donor assessed as long-term graft survival rate by measuring cardiac allograft function by daily palpitation at 5 mg/kg, po qd for 28 days. Format: functional, organism-based. The settings on record: in the assay text read “for 14 days” for “for 28 days”. An outline of the steps:
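Heterotopic cardiac allografts from C57BL/6 donors into Balb/C recipients. Recipients received 5 mpk as a homogeneous suspension in 0.1% Tween 80, 0.1% silicone antifoam, 1% methylcellulose (400 cps), or vehicle alone, by oral gavage once daily. Survival was compared with vehicle; rejection was indicated when the graft stopped beating.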

Data set [16] concerns Salmonella typhimurium. The data set can be described thus: Genotoxicity in Salmonella typhimurium TA1537 up to 2000 uM after 2 days in presence or absence of liver S9 fraction by Ames test. Format: toxicity, organism-based. The settings on record: salmonella enterica subsp. enterica serovar typhimurium, s9, 48 h. An outline of the steps:
as §2

A short description of data set [17]: Clearance in Balb/c mouse at 1 mg/kg, iv. The class given is ADME, organism-based. The settings on record: Balb/c, in vivo. An outline of the steps:
as §3

Data set [18] in a line: Half life in Balb/c mouse at 1 mg/kg, iv. The class given is ADME, organism-based. The settings on record: Balb/c, in vivo. An outline of the steps:
as §3

The nature of data set [19]: Fraction unbound in mouse blood. Format: ADME, tissue-based.
The nature of data set [20]: Apparent clearance in Balb/c mouse at 10 mg/kg, po after 1 hr. Format: ADME, organism-based. The settings on record: in vivo.
Data set [21] deals with Salmonella typhimurium. The data set can be described thus: Genotoxicity in Salmonella typhimurium TA100 up to 2000 uM after 2 days in presence or absence of liver S9 fraction by Ames test. The class given is toxicity, organism-based. The settings on record: salmonella enterica subsp. enterica serovar typhimurium, s9, 48 h. Summed up:
as §2

Data set [22] deals with Mus musculus. The data set can be described thus: Unbound Cmax in Balb/c mouse at 10 mg/kg, po after 1 hr. Format: ADME, organism-based. The settings on record: in vivo.

Converted amounts (≈) assume the structure as drawn. The source made the active and inactive calls.

As to `COc1ccc(N)c(C)c1.Cl`, the Activity result in the data set with Salmonella typhimurium [1], in the data set with Salmonella typhimurium [2] and in the data set with Salmonella typhimurium [3] was “Non-Toxic” each time.
In the case of `COc1ccc(NC(=O)N2CCN(c3nc(N)nc4c3cnn4C)[C@@H](C)C2)c(C)c1`, the Activity entry in the data set with Escherichia coli, in the data set with Salmonella typhimurium [7], in the data set on Salmonella typhimurium [10], in the data set on Salmonella typhimurium [16] and with Salmonella typhimurium [21] was “Non-Toxic” in each case. For the same compound, the fAUC in the data set on Mus musculus [4] was 0.684 µM·h; in the data set with Mus musculus [13], 6.941 µM·h. Besides, the Vd in data set [5] came out at 0.6 L/kg. This compound also yielded a bioavailability in data set [6] of 100%. For the same compound, in data set [8], the solubility thermodynamic at 1.5 h came out at 110 µM (≈ 45.2 µg/mL). This compound also returned a logD at 1.5 h in the data set “physchem [9]” of 1.47. This compound showed a solubility (kinetic) at 1.5 h in the data set “physchem [11]” above 350 µM. Also, the intrinsic clearance (microsomal CLint) at 0.75 h, 3 µM in “in vitro [12]” was found to be 4 µL/min/mg; in “in vitro [14]” it was 6 µL/min/mg. In addition, the result in the data set on Mus musculus [15] was Active. In data set [17], the clearance came to 5 mL/min/kg. The same compound had a half-life in [18] of 1.4 h. In addition, the fraction unbound in data set [19] turned out to be 0.09. Besides, the apparent clearance CL/F in data set [20] is 5.3 mL/min/kg. Also, the fCmax in the data set with Mus musculus [22] is 2113 nM.

As usually defined, the bioavailability is dose-corrected exposure relative to a reference, in per cent. The logD is lipophilicity at a set pH, counting ionised and neutral species. A high value points to a more lipophilic compound. The kinetic solubility is solubility judged after dilution from a stock solution rather than from solid. In general, microsomal CLint refers to a measure of how fast metabolising enzymes remove a compound, apart from limits set by blood flow. A higher microsomal CLint goes with rapid turnover. A word on the clearance: it is the rate of elimination divided by the concentration. A lower clearance goes with a low capacity for elimination. The term half-life denotes the time needed for the level to fall by half in the phase considered. The low end stands for rapid decline, the high end for slow decline. As usually defined, the fraction unbound is free concentration divided by total concentration. Read a low fraction unbound as little free substance. For orientation: CL/F means clearance divided by bioavailability, as obtained after extravascular dosing.
